Experimental data: ChEMBL document CHEMBL5335840, “Stereoselective synthesis and antiproliferative activity of allo-gibberic acid-based 1,3-aminoalcohol regioisomers” (RSC Med Chem, 2024)

Assays:
HeLa = assay: Antiproliferative activity against human HeLa cells assessed as inhibition of cell growth incubated for 72 hrs by MTT assay; assay type: functional, cell-based
How it was run: (§1)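 Cells kept in Eagle's MEM with 10% FBS, 1% non-essential amino acids and 1% antibiotic-antimycotic at 37 °C, 5% CO2. Seeded at 5000 cells per well and incubated overnight before compound addition. Growth inhibition tested at 10 and 30 μM, IC50 from 1.0–30.0 μM (four concentrations). MTT added for 4 h, formazan dissolved in DMSO, absorbance read at 545 nm. Untreated control, two experiments of five wells.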

MCF7 = assay: Antiproliferative activity against human MCF7 cells assessed as inhibition of cell growth incubated for 72 hrs by MTT assay; assay type: functional, cell-based; details: MCF7, 72 h; how it was run: as §1
[1] = Cytotoxicity against mouse NIH/3T3 cells assessed as inhibition of cell growth incubated for 72 hrs by MTT assay; assay type: toxicity, cell-based, NIH3T3; how it was run: as §1
SiHa = assay: Antiproliferative activity against human SiHa cells assessed as inhibition of cell growth incubated for 72 hrs by MTT assay; assay type: functional, cell-based; how it was run: as §1
MDA-MB-231 = assay: Antiproliferative activity against human MDA-MB-231 cells assessed as inhibition of cell growth incubated for 72 hrs by MTT assay; assay type: functional, cell-based; details: MDA-MB-231, 72 h; how it was run: as §1
A2780 = assay: Antiproliferative activity against human A2780 cells assessed as inhibition of cell growth incubated for 72 hrs by MTT assay; assay type: functional, cell-based; details: A2780, 72 h; how it was run: as §1

SMILES | IC50 (HeLa) [µM] | IC50 (MCF7) [µM] | IC50 at 72 h [1] [µM] | IC50 (SiHa) [µM] | IC50 (MDA-MB-231) [µM] | IC50 (A2780) [µM]
CCOC(=O)[C@H]1c2c(C)cccc2[C@H]2CC[C@@]3(CN[C@@H](C)c4ccc5ccccc5c4)C[C@]21C[C@H]3O | 5.1 | 3.66 | 4.62 | 4.36 | – | –
CCOC(=O)[C@H]1c2c(C)cccc2[C@H]2CC[C@@]3(CO)C[C@]21C[C@@H]3NCc1cc(Br)ccc1O | 5.06 | 3.85 | 19.7 | 21.9 | 6.48 | 5.08
CCOC(=O)[C@H]1c2c(C)cccc2[C@H]2CC[C@@]3(CO)C[C@]21C[C@@H]3N[C@H](C)c1cccc2ccccc12 | 18.6 | 7.07 | 14.5 | 22.7 | 19.3 | 4.57
CCOC(=O)[C@H]1c2c(C)cccc2[C@H]2CC[C@@]3(CNCc4cc(Br)ccc4O)C[C@]21C[C@H]3O | 4.71 | 2.42 | 13 | 20.6 | 4.99 | 5.39
CCOC(=O)[C@H]1c2c(C)cccc2[C@H]2CC[C@@]3(CNCc4ccc(OC)cc4)C[C@]21C[C@H]3O | 12.9 | 4.08 | 14.7 | 17.7 | 6.5 | 13.8
CCOC(=O)[C@H]1c2c(C)cccc2[C@H]2CC[C@@]3(CO)C[C@]21C[C@@H]3NCCc1c[nH]c2ccccc12 | 4.01 | 3.14 | 13 | 4.12 | 4.71 | 4.57
CCOC(=O)[C@H]1c2c(C)cccc2[C@H]2CC[C@]3(O)C[C@@]21C[C@]3(O)CN[C@@H](C)c1cccc2ccccc12 | 4.38 | – | 4.38 | 4.38 | 4.38 | 4.38
CCOC(=O)[C@H]1c2c(C)cccc2[C@H]2CC[C@@]3(CO)C[C@]21C[C@@H]3N[C@@H](C)c1cccc2ccccc12 | 20.7 | 3.43 | 6.02 | 22.3 | 10.4 | –
CCOC(=O)[C@H]1c2c(C)cccc2[C@H]2CC[C@@]3(CNCc4ccc(F)cc4)C[C@]21C[C@H]3O | 18.8 | 4.4 | 15.2 | 8.4 | 7.71 | –
